Measurements as given in paper PMC6175367 (Journal of Clinical Pharmacology, 2018).
Structures can show the parent of a compound that is named as a salt.

Legend:
PRA [1] = details: aliskiren 300 mg on day 1 and days 4‐10, Japanese and white subjects; cited from earlier work
[2] = molecular target: T1, plasma renin activity (PRA) (Homo sapiens, UniProt P00797); type: in vivo
T1 sequence (P00797 67-406): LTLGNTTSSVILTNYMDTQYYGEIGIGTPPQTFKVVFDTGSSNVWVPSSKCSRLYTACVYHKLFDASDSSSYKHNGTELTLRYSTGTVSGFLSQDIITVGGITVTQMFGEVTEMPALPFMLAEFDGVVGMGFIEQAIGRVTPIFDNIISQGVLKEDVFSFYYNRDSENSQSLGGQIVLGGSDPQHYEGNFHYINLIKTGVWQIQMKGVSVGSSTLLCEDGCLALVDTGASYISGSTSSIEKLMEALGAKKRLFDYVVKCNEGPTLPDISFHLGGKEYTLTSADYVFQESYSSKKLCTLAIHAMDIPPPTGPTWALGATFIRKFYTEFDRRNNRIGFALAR

[3] = system: plasma angiotensin II concentration (AII); test: Plasma angiotensin II concentration; type: in vivo, human
Summary of the method: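 Double-blind, placebo-controlled once-daily oral tablet dosing for 7 days in healthy Japanese men (nonelderly 20‑45 y, elderly 65‑85 y), given 30 min after starting breakfast with 200 mL water, with uniform meals. Plasma angiotensin II was measured by radioimmunoassay at 1 h predose and 1‑12 h postdose on days 1 and 7, predose on days 2‑6, and up to 71 h after the last dose.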

PRA [4] = details: ≥5 mg dose, CPH‐001 study; cited from earlier work
[5] = Plasma pharmacokinetics after multiple oral administrations of imarikiren; type: in vivo, human
Summary of the method: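 Healthy males (nonelderly 20–45 y, elderly 65–85 y) took test compound or placebo tablets orally once daily for 7 days (80 or 160 mg). Fluids were withheld from 2 h pre-dose to 4 h post-dose. Plasma parent and metabolite were measured by HPLC‑MS/MS, with noncompartmental analysis on actual sampling times. Accumulation = 100 × AUC0‑tau day 7/day 1. Age effect: elderly−nonelderly difference in ln AUC0‑tau and Cmax, day 7, with 90%/95% CI.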

[6] = single‐dose administration; cited from earlier work
[7] = Safety evaluation: adverse events, vital signs, weight, ECG, laboratory tests; type: in vivo, human
[8] = dose of up to 200 mg, healthy nonelderly adult male subjects, CPH‐001; cited from earlier work
[9] = system: plasma active renin concentration (PRC); test: Plasma active renin concentration; type: in vivo, human
Summary of the method: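 Healthy Japanese male volunteers (nonelderly 20‑45 y, elderly 65‑85 y) took test compound or placebo tablets orally once daily for 7 days, 30 min after starting breakfast with 200 mL water. Sodium-matched meals were given. Plasma active renin was measured by immunoradiometric assay at 1 h predose and 1, 2, 4, 6, 12 h postdose on days 1 and 7, 1 h predose on days 2‑6, and 23, 47, 71 h after the last dose.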

[10] = imarikiren 80 mg, day 7, Cohort 3 vs Cohort 1
[11] = imarikiren 80 mg, nonelderly, listed as imarikiren
[12] = imarikiren 160 mg, nonelderly, listed as imarikiren
[13] = imarikiren 80 mg once daily 7 days, elderly (n = 9)
[14] = imarikiren 80 mg once daily 7 days, nonelderly (n = 9)
[15] = imarikiren 80 mg, nonelderly (2 of 9 subjects)
[16] = imarikiren 160 mg once daily 7 days, nonelderly (n = 9)

For COCCCOc1cc(C[C@@H](C[C@H](N)[C@@H](O)C[C@H](C(=O)NCC(C)(C)C(N)=O)C(C)C)C(C)C)ccc1OC [aliskiren], the “PRA inhibition at steady state” value (PRA [1]) is listed as “incomplete PRA inhibition”.

In the case of COCCCCn1c(C(=O)N(CC(C)C)[C@@H]2CNC[C@H](C(=O)N3CCOCC3)C2)nc2ccccc21 [Imarikiren, Imarikiren hydrochloride], the “Time after the last administration for which inhibition of PRA was maintained” value ([2]; 80 mg (nonelderly and elderly) and 160 mg (nonelderly), once daily for 7 days) is reported as “at least 71 hours”, the “PRA inhibition with multiple dosing” value ([2]; for 7 days, sustained for nearly 3 days after the last administration) is reported as “complete inhibition” and the “Change from baseline in AII” value ([3]; 80 mg, elderly, any time) is reported as “no changes from baseline”. The “Change from baseline in AII” value ([3]; 160 mg, nonelderly, days 1 through 7) was “decreased from baseline”, the “Inhibition of PRA after single oral administration” value (PRA [4]) was “completely inhibited PRA” and the Tmax ([5]; human, plasma, oral, 160 mg, median time to reach the maximum observed plasma concentration (Tmax), nonelderly subjects, all groups (80 and 160 mg), days 1 and 7) was 1 to 2 h. For the same compound, the “CL/F, mean (SD)” value ([5]; imarikiren 80 mg oral once daily, elderly, Day 1) was 15.2 (4.6) L/hr, the “CL/F, mean (SD)” value ([5]; imarikiren 80 mg oral once daily, elderly, Day 7) was 14.1 (3.4) L/hr and the “CL/F, mean (SD)” value ([5]; imarikiren 80 mg oral once daily, nonelderly, Day 1) was 19.6 (3.6) L/hr. For the same compound, the “CL/F, mean (SD)” value ([5]; imarikiren 80 mg oral once daily, nonelderly, Day 7) was 21.5 (5.6) L/hr, the “AUC0‐tau higher in elderly than in nonelderly subjects” value [5, 10] was 52% and the “Cmax higher in elderly than in nonelderly subjects” value [5, 10] was 39%. The “Accumulation index (AUC) percentage (100 × AUC0‐tau day 7/AUC0‐inf day 1), mean (SD)” value (“Accumulation index (AUC) percentage … (SD)” below) ([5]; imarikiren 80 mg, nonelderly) was 94.4 (21.8) %, the “Accumulation index (t1/2) percentage, mean (SD)” value ([5]; imarikiren 80 mg, nonelderly) was 116.4 (39.1) % and the “R(AUC), AUC accumulation factor percentage (100 × AUC0‐tau day 7/AUC0‐tau day 1), mean (SD)” value ([5]; imarikiren 80 mg, nonelderly) was 106.4 (22.4) %. For the same compound, the “Accumulation index (AUC) percentage … (SD)” value [5, 11] was 94.4%, the “R(AUC), AUC accumulation factor percentage (100 × AUC0‐tau day 7/AUC0‐tau day 1), mean (SD)” value [5, 11] was 106.4% and the “CL/F, mean (SD)” value ([5]; imarikiren 160 mg oral once daily, nonelderly, Day 1) was 19.7 (5.1) L/hr. The “CL/F, mean (SD)” value ([5]; imarikiren 160 mg oral once daily, nonelderly, Day 7) was 17.6 (3.3) L/hr, the “Accumulation index (AUC) percentage … (SD)” value ([5]; imarikiren 160 mg, nonelderly) was 114.2 (30.0) % and the “Accumulation index (t1/2) percentage, mean (SD)” value ([5]; imarikiren 160 mg, nonelderly) was 119.7 (34.3) %. The “R(AUC), AUC accumulation factor percentage (100 × AUC0‐tau day 7/AUC0‐tau day 1), mean (SD)” value ([5]; imarikiren 160 mg, nonelderly) was 123.0 (32.6) %, the “Accumulation index (AUC) percentage … (SD)” value [5, 12] was 114.2% and the “R(AUC), AUC accumulation factor percentage (100 × AUC0‐tau day 7/AUC0‐tau day 1), mean (SD)” value [5, 12] was 123.0%. The “Plasma concentration reached steady state (based on trough concentration)” value ([5]; multiple oral administration of 80 mg and 160 mg, nonelderly) was no more than 7 days, the “Food effect on the PK” value [6] was “minimal effect” and the “Overall safety and tolerability” value ([7]; 80 or 160 mg for 7 days nonelderly, 80 mg elderly) was “safe and well tolerated”. The “Intensity of TEAEs” value ([7]; all TEAEs, with the exception of moderate urticaria in 1 nonelderly subject (80 mg)) was “mild in intensity”, the “Changes in ECG parameters” value ([7]; all cohorts) was “No obvious changes” and the “Serious TEAEs and deaths” value ([7]; all cohorts, during the study) was “no serious TEAEs and no deaths”. For the same compound, the “TEAEs reported, subjects” value ([7]; all nonelderly subjects who received imarikiren) was 22.2%, the “TEAEs related to the study drug, subjects” value (shortened to “TEAEs related”) ([7]; all nonelderly subjects who received imarikiren (3 of 18 subjects)) was 16.7% and the “Subjects with any TEAEs” value [7, 13] was 3 (33.3) n (%). For the same compound, the “TEAE: Alanine aminotransferase increased” value [7, 13] was 1 (11.1) n (%), the “TEAE: Aspartate aminotransferase increased” value [7, 13] was 1 (11.1) n (%) and the “TEAE: Blood creatinine phosphokinase increased” value [7, 13] was 0 n (%). The “TEAE: Blood triglycerides increased” value [7, 13] was 0 n (%), the “TEAE: Diarrhea” value [7, 13] was 1 (11.1) n (%) and the “TEAE: Eye disorders” value [7, 13] was 0 n (%). The “TEAE: Feeling hot” value [7, 13] was 0 n (%), the “TEAE: Gastrointestinal disorders” value [7, 13] was 1 (11.1) n (%) and the “TEAE: General disorders and administration site conditions” value [7, 13] was 0 n (%). The “TEAE: Headache” value [7, 13] was 1 (11.1) n (%), the “TEAE: Investigations” value [7, 13] was 2 (22.2) n (%) and the “TEAE: Nervous system disorders” value [7, 13] was 1 (11.1) n (%). For the same compound, the “TEAE: Pruritus” value [7, 13] was 0 n (%), the “TEAE: Skin and subcutaneous tissue disorders” value [7, 13] was 0 n (%) and the “TEAE: Urticaria” value [7, 13] was 0 n (%). For the same compound, the “TEAE: Vision blurred” value [7, 13] was 0 n (%), the “TEAE: White blood cell count decreased” value [7, 13] was 1 (11.1) n (%) and the “TEAE: White blood cell count increased” value [7, 13] was 0 n (%). The “Subjects with any TEAEs” value [7, 14] was 2 (22.2) n (%), the “TEAE: Alanine aminotransferase increased” value [7, 14] was 0 n (%) and the “TEAE: Aspartate aminotransferase increased” value [7, 14] was 0 n (%). The “TEAE: Blood creatinine phosphokinase increased” value [7, 14] was 0 n (%), the “TEAE: Blood triglycerides increased” value [7, 14] was 0 n (%) and the “TEAE: Diarrhea” value [7, 14] was 0 n (%). For the same compound, the “TEAE: Eye disorders” value [7, 14] was 0 n (%), the “TEAE: Feeling hot” value [7, 14] was 1 (11.1) n (%) and the “TEAE: Gastrointestinal disorders” value [7, 14] was 0 n (%). The “TEAE: General disorders and administration site conditions” value [7, 14] was 1 (11.1) n (%), the “TEAE: Headache” value [7, 14] was 0 n (%) and the “TEAE: Investigations” value [7, 14] was 1 (11.1) n (%). For the same compound, the “TEAE: Nervous system disorders” value [7, 14] was 0 n (%), the “TEAE: Pruritus” value [7, 14] was 1 (11.1) n (%) and the “TEAE: Skin and subcutaneous tissue disorders” value [7, 14] was 2 (22.2) n (%). For the same compound, the “TEAE: Urticaria” value [7, 14] was 1 (11.1) n (%), the “TEAE: Vision blurred” value [7, 14] was 0 n (%) and the “TEAE: White blood cell count decreased” value [7, 14] was 0 n (%). The “TEAE: White blood cell count increased” value [7, 14] was 1 (11.1) n (%), the “TEAEs related” value ([7]; imarikiren 80 mg, elderly (2 of 9 subjects)) was 22.2% and the “TEAEs reported, subjects” value ([7]; imarikiren 80 mg, elderly (3 of 9 subjects)) was 33.3%. For the same compound, the “TEAEs related” value [7, 15] was 22.2%, the “TEAEs reported, subjects” value [7, 15] was 22.2% and the “Subjects with any TEAEs” value [7, 16] was 2 (22.2) n (%). For the same compound, the “TEAE: Alanine aminotransferase increased” value [7, 16] was 2 (22.2) n (%), the “TEAE: Aspartate aminotransferase increased” value [7, 16] was 0 n (%) and the “TEAE: Blood creatinine phosphokinase increased” value [7, 16] was 0 n (%). For the same compound, the “TEAE: Blood triglycerides increased” value [7, 16] was 0 n (%), the “TEAE: Diarrhea” value [7, 16] was 0 n (%) and the “TEAE: Eye disorders” value [7, 16] was 0 n (%). For the same compound, the “TEAE: Feeling hot” value [7, 16] was 0 n (%), the “TEAE: Gastrointestinal disorders” value [7, 16] was 0 n (%) and the “TEAE: General disorders and administration site conditions” value [7, 16] was 0 n (%). For the same compound, the “TEAE: Headache” value [7, 16] was 0 n (%), the “TEAE: Investigations” value [7, 16] was 2 (22.2) n (%) and the “TEAE: Nervous system disorders” value [7, 16] was 0 n (%). The “TEAE: Pruritus” value [7, 16] was 0 n (%), the “TEAE: Skin and subcutaneous tissue disorders” value [7, 16] was 0 n (%) and the “TEAE: Urticaria” value [7, 16] was 0 n (%). The “TEAE: Vision blurred” value [7, 16] was 0 n (%), the “TEAE: White blood cell count decreased” value [7, 16] was 0 n (%) and the “TEAE: White blood cell count increased” value [7, 16] was 0 n (%). For the same compound, the “TEAEs related” value ([7]; imarikiren 160 mg, nonelderly (1 of 9 subjects)) was 11.1%, the “TEAEs reported, subjects” value ([7]; imarikiren 160 mg, nonelderly (2 of 9 subjects)) was 22.2% and the “Change in mean blood pressure” value ([7]; imarikiren groups, day 7 compared with baseline) was “decrease in mean blood pressure”. For the same compound, the “Tolerability of single dose” value [8] was “good tolerability”, the “Change from baseline in PRC, mean (SD)” value ([9]; imarikiren 80 mg oral once daily, elderly, Day 2 (–1 hr)) was 78.3 (72.3) pg/mL and the “Change from baseline in PRC, mean (SD)” value ([9]; imarikiren 80 mg oral once daily, elderly, Day 7 (23 hrs)) was 154.4 (168.0) pg/mL. For the same compound, the “Change from baseline in PRC, mean (SD)” value ([9]; imarikiren 80 mg oral once daily, nonelderly, Day 2 (–1 hr)) was 169.3 (140.9) pg/mL, the “Change from baseline in PRC, mean (SD)” value ([9]; imarikiren 80 mg oral once daily, nonelderly, Day 7 (23 hrs)) was 247.1 (130.1) pg/mL and the “Change from baseline in PRC, mean (SD)” value ([9]; imarikiren 160 mg oral once daily, nonelderly, Day 2 (–1 hr)) was 129.5 (106.8) pg/mL. For the same compound, the “Change from baseline in PRC, mean (SD)” value ([9]; imarikiren 160 mg oral once daily, nonelderly, Day 7 (23 hrs)) was 487.3 (264.9) pg/mL.
